Blank lines part the entries; values can stand above or below the compound they belong to.
Assays:
[1] = tested on: Mus musculus; test: Analgesic activity in po dosed mouse assessed as licking behavior measured after 20 to 25 mins by formalin test; type: functional, organism-based
[2] = Metabolic stability in Sprague-Dawley rat assessed as unmetabolized parent compound in urine at 10 mg/kg, iv after 1 hr by MS/MS analysis; type: ADME, organism-based; set-up: dose 10 mg/kg, route intravenous; conditions: in vivo
How it was run: (§1)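 Two anesthetized male Sprague-Dawley rats got 10 mg/kg in sterile water by tail vein; two controls got sterile water at 1 mL/kg. Rats were kept awake 1 h, then decapitated. Plasma and urine went to LC-MS/MS, full scans compared with control.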

[3] = tested on: Plasma; test: Metabolic stability in Sprague-Dawley rat assessed as unmetabolized parent compound in plasma at 10 mg/kg, iv after 1 hr by MS/MS analysis; type: ADME, organism-based; set-up: dose 10 mg/kg, route intravenous; conditions: in vivo; how it was run: as §1
[4] = target: Glutamate NMDA receptor; GRIN1/GRIN2B (Homo sapiens, UniProt Q05586+Q13224); test: Displacement of [3H]-Ro-256981 from recombinant NR1/NR2B receptor; type: protein-complex assay
Sequence of Glutamate NMDA receptor; GRIN1/GRIN2B (Q13224 whole entry, other chains not shown): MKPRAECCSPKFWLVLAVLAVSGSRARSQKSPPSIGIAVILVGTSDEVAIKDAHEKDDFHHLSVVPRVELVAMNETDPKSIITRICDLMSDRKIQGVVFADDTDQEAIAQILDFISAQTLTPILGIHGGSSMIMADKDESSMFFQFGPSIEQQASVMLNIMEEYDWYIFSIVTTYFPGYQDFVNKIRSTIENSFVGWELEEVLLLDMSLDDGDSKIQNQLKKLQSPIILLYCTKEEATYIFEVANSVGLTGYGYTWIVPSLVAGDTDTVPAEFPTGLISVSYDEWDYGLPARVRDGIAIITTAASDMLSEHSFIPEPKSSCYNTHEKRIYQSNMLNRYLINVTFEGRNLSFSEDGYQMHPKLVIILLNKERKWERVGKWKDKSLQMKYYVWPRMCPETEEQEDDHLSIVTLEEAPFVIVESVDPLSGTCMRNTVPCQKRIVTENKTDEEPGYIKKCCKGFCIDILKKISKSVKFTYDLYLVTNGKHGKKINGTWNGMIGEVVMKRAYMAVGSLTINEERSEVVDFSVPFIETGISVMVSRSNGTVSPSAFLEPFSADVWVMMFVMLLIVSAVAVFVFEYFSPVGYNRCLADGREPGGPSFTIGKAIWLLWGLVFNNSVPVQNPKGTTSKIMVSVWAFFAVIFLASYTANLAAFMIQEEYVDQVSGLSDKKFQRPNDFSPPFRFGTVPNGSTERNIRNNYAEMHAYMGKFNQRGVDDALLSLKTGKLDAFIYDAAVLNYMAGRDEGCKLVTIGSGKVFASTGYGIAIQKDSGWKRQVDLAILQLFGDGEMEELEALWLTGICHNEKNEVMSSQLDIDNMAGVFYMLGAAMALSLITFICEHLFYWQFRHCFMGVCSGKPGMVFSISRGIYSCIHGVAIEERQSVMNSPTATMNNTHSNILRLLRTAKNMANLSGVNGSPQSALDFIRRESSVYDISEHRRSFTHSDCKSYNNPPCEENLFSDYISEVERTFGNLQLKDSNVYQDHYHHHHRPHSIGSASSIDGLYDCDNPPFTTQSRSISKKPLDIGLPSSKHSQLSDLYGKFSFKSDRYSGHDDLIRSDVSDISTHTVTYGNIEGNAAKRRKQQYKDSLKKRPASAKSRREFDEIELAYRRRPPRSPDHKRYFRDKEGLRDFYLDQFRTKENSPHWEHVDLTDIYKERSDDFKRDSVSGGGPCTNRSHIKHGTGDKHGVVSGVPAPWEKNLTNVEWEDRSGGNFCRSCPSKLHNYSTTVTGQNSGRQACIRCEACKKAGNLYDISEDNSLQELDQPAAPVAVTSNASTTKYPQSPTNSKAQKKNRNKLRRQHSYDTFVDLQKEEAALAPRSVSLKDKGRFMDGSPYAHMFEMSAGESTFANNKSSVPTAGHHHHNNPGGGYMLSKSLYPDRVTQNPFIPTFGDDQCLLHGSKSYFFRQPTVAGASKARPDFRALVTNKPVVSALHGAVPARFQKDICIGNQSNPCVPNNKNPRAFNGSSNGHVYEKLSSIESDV

[5] = tested on: Muscle tissue; test: Biodistribution in Sprague-Dawley rat muscle at 3.2 to 18.6 MBq, iv after 120 mins by micro PET analysis; type: ADME, organism-based; conditions: in vivo, 2 h
How it was run: (§2)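 Male Sprague-Dawley rats (235-310 g) under isoflurane got 18F radiotracer (3.2-18.6 MBq) by tail-vein catheter, n = 3. Dynamic microPET scan for 120 min, then ex vivo tissue counting at 120 min post-injection. Values are %ID/g ± SEM.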

[6] = Biodistribution in Sprague-Dawley rat fat at 3.2 to 18.6 MBq, iv after 120 mins by micro PET analysis; type: ADME, organism-based, Adipose tissue; conditions: in vivo, 2 h; how it was run: as §2
[7] = tested on: Brain; test: Biodistribution in Sprague-Dawley rat brain at 3.2 to 18.6 MBq, iv after 120 mins by micro PET analysis; type: ADME, organism-based; conditions: in vivo, 2 h; how it was run: as §2
[8] = tested on: Bone; test: Biodistribution in Sprague-Dawley rat bone at 3.2 to 18.6 MBq, iv after 120 mins by micro PET analysis; type: ADME, organism-based, Bone element; conditions: in vivo, 2 h; how it was run: as §2
[9] = tested on: Thymus; test: Biodistribution in Sprague-Dawley rat thymus at 3.2 to 18.6 MBq, iv after 120 mins by micro PET analysis; type: ADME, organism-based; conditions: in vivo, 2 h; how it was run: as §2
[10] = Metabolic stability in Sprague-Dawley rat plasma assessed as half life by radio thin layer chromatography analysis; type: ADME, cell-free
How it was run: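 Anesthetized male Sprague-Dawley rats (235-330 g) given radiotracer (3.2-15.1 MBq). Femoral arterial blood was sampled over 90 min and plasma gamma-counted. Plasma was diluted with acetonitrile, centrifuged and run on silica radio-TLC with cold reference, giving parent and radiometabolite fractions.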

[11] = tested on: Lung; test: Biodistribution in Sprague-Dawley rat lung at 3.2 to 18.6 MBq, iv after 120 mins by micro PET analysis; type: ADME, organism-based; conditions: in vivo, 2 h; how it was run: as §2
[12] = tested on: Heart; test: Biodistribution in Sprague-Dawley rat heart at 3.2 to 18.6 MBq, iv after 120 mins by micro PET analysis; type: ADME, organism-based; conditions: in vivo, 2 h; how it was run: as §2
[13] = tested on: Pancreas; test: Biodistribution in Sprague-Dawley rat pancreas at 3.2 to 18.6 MBq, iv after 120 mins by micro PET analysis; type: ADME, organism-based; conditions: in vivo, 2 h; how it was run: as §2
[14] = tested on: Liver; test: Biodistribution in Sprague-Dawley rat liver at 3.2 to 18.6 MBq, iv after 120 mins by micro PET analysis; type: ADME, organism-based; conditions: in vivo, 2 h; how it was run: as §2
[15] = tested on: Spleen; test: Biodistribution in Sprague-Dawley rat spleen at 3.2 to 18.6 MBq, iv after 120 mins by micro PET analysis; type: ADME, organism-based; conditions: in vivo, 2 h; how it was run: as §2
[16] = tested on: Kidney; test: Biodistribution in Sprague-Dawley rat kidney at 3.2 to 18.6 MBq, iv after 120 mins by micro PET analysis; type: ADME, organism-based; conditions: in vivo, 2 h; how it was run: as §2
[17] = Biodistribution in Sprague-Dawley rat urine at 3.2 to 18.6 MBq, iv after 120 mins by micro PET analysis; type: ADME, organism-based; conditions: in vivo, 2 h; how it was run: as §2
[18] = tested on: Rattus norvegicus; test: Biodistribution in Sprague-Dawley rat bladder at 3.2 to 18.6 MBq, iv after 120 mins by micro PET analysis; type: ADME, organism-based, Urinary bladder; conditions: in vivo, 2 h; how it was run: as §2
[19] = tested on: Intestine; test: Biodistribution in Sprague-Dawley rat intestine at 3.2 to 18.6 MBq, iv after 120 mins by micro PET analysis; type: ADME, organism-based; conditions: in vivo, 2 h; how it was run: as §2
[20] = tested on: Hippocampus; test: Biodistribution in Sprague-Dawley rat hippocampus at 3.2 to 18.6 MBq, iv after 120 mins by micro PET analysis; conditions: in vivo, 2 h
[21] = tested on: Cerebellum; test: Biodistribution in Sprague-Dawley rat cerebellum at 3.2 to 18.6 MBq, iv after 120 mins by micro PET analysis; conditions: in vivo, 2 h
[22] = Mus musculus, po, read-out: ED50

Compound: O=C(Nc1ccc2nc(O)sc2c1)C(=O)N1CCC(Cc2ccccc2)CC1
ED50 [1]: 0.5 mg/kg

Stability [2]: Unstable
Stability [3]: Unstable
Compound: Fc1ccc(CC2CCNCC2)cc1

IC50 [4]: 5 nM
Compound: O=C(Nc1ccc2[nH]c(O)nc2c1)C(=O)N1CCC(Cc2ccc(F)cc2)CC1
ED50 [1, 22]: 0.5 mg/kg

IC50 [4]: 4 nM
Compound: O=C(Nc1ccc2nc(O)oc2c1)C(=O)N1CCC(Cc2ccccc2)CC1
ED50 [1, 22]: 0.5 mg/kg

Drug uptake [5]: 0.044 % ID/g
Drug uptake [6]: 0.098 % ID/g
Drug uptake [7]: 0.035 % ID/g
Drug uptake [8]: 1.576 % ID/g
Drug uptake [9]: 0.225 % ID/g
half-life [10]: 35 min
Drug uptake [11]: 0.445 % ID/g
Drug uptake [12]: 0.068 % ID/g
Drug uptake [13]: 0.391 % ID/g
Drug uptake [14]: 2.255 % ID/g
Drug uptake [15]: 0.305 % ID/g
Drug uptake [16]: 0.384 % ID/g
Drug uptake [17]: 1.327 % ID/g
Drug uptake [18]: 0.373 % ID/g
Drug uptake [19]: 0.188 % ID/g
Drug uptake [20]: 0.037 % ID/g
Drug uptake [21]: 0.035 % ID/g
Compound: Oc1ccc2[nH]c(CN3CCC(Cc4ccc([18F])cc4)CC3)nc2c1

— ChEMBL document CHEMBL1799931, “Synthesis, evaluation and metabolic studies of radiotracers containing a 4-(4-[18F]-fluorobenzyl)piperidin-1-yl moiety for the PET imaging of NR2B NMDA receptors” (Eur J Med Chem, 2011)
